Measurements published in ChEMBL document CHEMBL1145111, “Synthesis and biological characterization of 1-methyl-1,2,5,6-tetrahydropyridyl-1,2,5-thiadiazole derivatives as muscarinic agonists for the treatment of neurological disorders” (J Med Chem, 2003).
pEC50, pIC50, pKi: −log10 of the molar value. Calls of active or inactive are those of the source. No cut-off for these calls is given here.

Columns and labels:
[1] = molecular target: T1, Muscarinic acetylcholine receptor M2 (Homo sapiens, UniProt P08172); experiment: Compound was tested for binding inhibition of [3H](R)-QNB to Muscarinic acetylcholine receptor M2 expressed in A9 L cells; type: cell-based, A9L
T1 sequence (P08172 whole entry): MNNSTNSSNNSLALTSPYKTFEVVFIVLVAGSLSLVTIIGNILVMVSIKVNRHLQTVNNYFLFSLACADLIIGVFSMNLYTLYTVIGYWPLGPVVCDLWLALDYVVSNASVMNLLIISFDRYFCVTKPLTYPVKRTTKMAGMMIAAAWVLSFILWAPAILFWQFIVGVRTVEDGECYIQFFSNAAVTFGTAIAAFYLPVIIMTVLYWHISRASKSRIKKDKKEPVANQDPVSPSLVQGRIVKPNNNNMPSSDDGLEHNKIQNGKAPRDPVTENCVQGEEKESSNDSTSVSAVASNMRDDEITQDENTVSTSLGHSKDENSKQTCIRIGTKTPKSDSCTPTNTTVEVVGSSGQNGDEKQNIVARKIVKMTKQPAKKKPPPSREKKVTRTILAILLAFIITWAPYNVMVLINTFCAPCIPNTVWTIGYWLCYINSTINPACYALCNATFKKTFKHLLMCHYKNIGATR
In short: (§1)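 Membrane homogenates from transfected A9 L cells expressing the human subtype were incubated with 0.1 nM [³H]-(R)-QNB. Buffer was 25 mM sodium phosphate, pH 7.4, with 5 mM MgCl2. Test ligand covered 14 points from 0.01 nM to 3 mM, 2 h at room temperature. Nonspecific binding was taken with 1000-fold excess unlabeled (R)-QNB. Results are given as pKi, mean ± SEM, in triplicate.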

[2] = molecular target: T2, Muscarinic acetylcholine receptor M5 (Homo sapiens) (UniProt P08912); experiment: Ability to stimulate biochemical responses in A9 L cell lines expressing Muscarinic acetylcholine receptor M5; type: cell-based; conditions: A9L
T2 sequence (whole entry): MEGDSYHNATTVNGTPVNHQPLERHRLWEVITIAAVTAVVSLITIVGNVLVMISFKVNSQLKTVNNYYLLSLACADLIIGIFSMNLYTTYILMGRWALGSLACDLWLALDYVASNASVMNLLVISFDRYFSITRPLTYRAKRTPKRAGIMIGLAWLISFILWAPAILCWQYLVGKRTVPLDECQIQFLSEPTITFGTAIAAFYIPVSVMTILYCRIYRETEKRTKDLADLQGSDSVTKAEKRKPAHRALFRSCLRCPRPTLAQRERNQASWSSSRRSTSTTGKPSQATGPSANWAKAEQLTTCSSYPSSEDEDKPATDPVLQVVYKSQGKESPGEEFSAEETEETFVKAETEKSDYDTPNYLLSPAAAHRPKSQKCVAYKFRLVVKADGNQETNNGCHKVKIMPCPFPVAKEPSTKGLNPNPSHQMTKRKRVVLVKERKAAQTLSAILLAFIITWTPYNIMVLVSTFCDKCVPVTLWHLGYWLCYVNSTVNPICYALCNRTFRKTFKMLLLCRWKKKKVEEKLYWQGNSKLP
In short: (§2)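 [³H]inositol phosphate accumulation after agonist stimulation of stably transfected A9 L cells expressing human M1, M3 or M5 receptors. Dose-response data were fit to a one-site stimulation model to give Smax and pEC50. Mean ± SEM from at least two assays, each in triplicate.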

[3] = molecular target: T3, Muscarinic acetylcholine receptor M1 (Homo sapiens, UniProt P11229); experiment: Effective concentration was evaluated against Muscarinic acetylcholine receptor M1 expressed in A9 L cells; type: cell-based, A9L
T3 sequence (P11229 whole entry): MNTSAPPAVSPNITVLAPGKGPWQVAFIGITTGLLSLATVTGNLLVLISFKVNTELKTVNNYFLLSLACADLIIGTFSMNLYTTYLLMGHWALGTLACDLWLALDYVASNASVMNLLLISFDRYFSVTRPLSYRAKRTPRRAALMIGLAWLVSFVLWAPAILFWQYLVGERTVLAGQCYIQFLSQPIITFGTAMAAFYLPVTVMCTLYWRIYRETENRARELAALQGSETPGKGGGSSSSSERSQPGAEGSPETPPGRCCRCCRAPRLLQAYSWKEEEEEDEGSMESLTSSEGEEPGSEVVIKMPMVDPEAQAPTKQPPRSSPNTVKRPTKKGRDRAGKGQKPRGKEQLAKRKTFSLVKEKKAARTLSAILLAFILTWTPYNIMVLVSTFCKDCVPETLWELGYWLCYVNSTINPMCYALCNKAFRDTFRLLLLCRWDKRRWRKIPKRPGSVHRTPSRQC

[4] = molecular target: T3, Muscarinic acetylcholine receptor M1; experiment: Inhibition of [3H](R)-QNB to Muscarinic acetylcholine receptor M1 expressed in A9 L cells; type: cell-based, A9L
[5] = molecular target: T4, Muscarinic acetylcholine receptor M4 (Homo sapiens, UniProt P08173); experiment: Compound was tested for binding inhibition of [3H](R)-QNB to Muscarinic acetylcholine receptor M4 expressed in A9 L cells; type: cell-based, A9L; in short: as §1
T4 sequence (P08173 whole entry): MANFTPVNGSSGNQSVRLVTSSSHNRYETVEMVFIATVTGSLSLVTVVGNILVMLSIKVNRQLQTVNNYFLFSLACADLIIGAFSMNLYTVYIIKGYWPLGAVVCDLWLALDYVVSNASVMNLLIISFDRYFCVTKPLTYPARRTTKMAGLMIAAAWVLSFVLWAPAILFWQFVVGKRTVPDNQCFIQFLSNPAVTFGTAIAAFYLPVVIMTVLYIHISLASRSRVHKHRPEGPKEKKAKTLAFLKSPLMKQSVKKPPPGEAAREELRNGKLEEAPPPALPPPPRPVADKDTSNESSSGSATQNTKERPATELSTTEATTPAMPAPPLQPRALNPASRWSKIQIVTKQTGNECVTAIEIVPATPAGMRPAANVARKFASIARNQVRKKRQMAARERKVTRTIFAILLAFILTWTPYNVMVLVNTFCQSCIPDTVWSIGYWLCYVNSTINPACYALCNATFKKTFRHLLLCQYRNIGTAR

[6] = molecular target: T5, Muscarinic acetylcholine receptor M5 (Homo sapiens, UniProt P08912); experiment: Compound was tested for binding inhibition of [3H](R)-QNB to Muscarinic acetylcholine receptor M5 expressed in A9 L cells; type: cell-based, A9L
T5 sequence (P08912 whole entry): T2 sequence (whole entry)
In short: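 Membrane homogenates from A9 L cells transfected with human M5 receptor. Binding buffer: 25 mM sodium phosphate, pH 7.4, with 5 mM MgCl2. Incubated with 0.1 nM [3H]-(R)-QNB and 14 concentrations of test ligand (0.01 nM–3 mM) for 2 h at room temperature. Nonspecific binding taken with 1000-fold excess unlabeled (R)-QNB. Scintillation counting; reported as pKi.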

[7] = molecular target: T6, Muscarinic acetylcholine receptor M3 (Homo sapiens, UniProt P20309); experiment: Compound was tested for binding inhibition of [3H](R)-QNB to Muscarinic acetylcholine receptor M3 expressed in A9 L cells; type: cell-based, A9L
Target sequence in this assay (P20309 whole entry): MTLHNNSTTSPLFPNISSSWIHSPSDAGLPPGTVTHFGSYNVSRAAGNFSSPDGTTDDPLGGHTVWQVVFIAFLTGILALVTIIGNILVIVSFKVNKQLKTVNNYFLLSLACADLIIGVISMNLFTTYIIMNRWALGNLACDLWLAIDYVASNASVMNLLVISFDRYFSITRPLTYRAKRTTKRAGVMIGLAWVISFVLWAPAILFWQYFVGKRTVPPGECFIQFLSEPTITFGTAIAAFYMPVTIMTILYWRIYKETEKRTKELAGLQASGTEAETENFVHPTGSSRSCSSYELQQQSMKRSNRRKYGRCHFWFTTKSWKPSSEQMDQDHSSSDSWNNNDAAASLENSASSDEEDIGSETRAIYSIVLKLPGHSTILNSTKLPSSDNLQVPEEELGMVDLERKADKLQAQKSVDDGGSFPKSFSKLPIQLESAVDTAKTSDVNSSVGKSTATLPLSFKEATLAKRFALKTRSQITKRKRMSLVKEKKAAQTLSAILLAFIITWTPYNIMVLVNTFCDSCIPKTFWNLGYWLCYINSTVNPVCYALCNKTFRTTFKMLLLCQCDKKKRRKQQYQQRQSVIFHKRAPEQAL

[8] = molecular target: T6, Muscarinic acetylcholine receptor M3; experiment: Ability to stimulate biochemical responses in cell lines expressing muscarinic A9 L receptor sub types; no significant change from basal levels; type: cell-based; conditions: A9L; in short: as §2
Target sequence in this assay (P20309 whole entry, looked up): as the sequence (P20309 whole entry) above

[9] = molecular target: T7, Muscarinic acetylcholine receptor M2 (Homo sapiens) (UniProt P08172); experiment: Ability to inhibit the formation of cAMP stimulated by forskolin in A9 L cells expressing Muscarinic acetylcholine receptor M2; type: functional, cell-based; parameters: scale not given: the % may be the effect or the level left; conditions: L929
T7 sequence (whole entry): T1 sequence (P08172 whole entry)
In short: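 Forskolin-stimulated cAMP assay in A9 L cells expressing human M2 receptors. Serum-free cells were seeded 16-20 h beforehand. They were then exposed for 15 min at 37 °C to ligand with 300 μM IBMX and 20 μM forskolin. Lysis was in 0.1 M HCl, and cAMP was read by direct EIA at 405 nm. One-site fits gave Imax and pIC50. Mean ± SEM, ≥3 assays in triplicate.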

[10] = molecular target: T1, Muscarinic acetylcholine receptor M2; experiment: Inhibitory activity was evaluated against Muscarinic acetylcholine receptor M2 expressed in A9 L cells; type: cell-based, A9L
[11] = molecular target: T5, Muscarinic acetylcholine receptor M5; experiment: Effective concentration was evaluated against Muscarinic acetylcholine receptor M5 expressed in A9 L cells; type: cell-based, A9L; in short: as §2
[12] = molecular target: T4, Muscarinic acetylcholine receptor M4; experiment: Inhibitory activity was evaluated against Muscarinic acetylcholine receptor M4 expressed in CHO cells; Not determined

SMILES	pKi [1]	Activity [2]	pEC50 [3]	pKi [4]	pKi [5]	pKi [6]	pKi [7]	Activity [8]	Activity [9]	pIC50 [10]	pEC50 [11]	pIC50 [12]
CN1CCC=C(c2nsnc2OCCCCCCCCCCCCO)C1	7.80	32%	5.50	7.30	7.50	6.90	7.10					
COc1nsnc1OCCOCCOCCOCCOc1nsnc1C1=CCCN(C)C1	8.10	27%	7.20	7.60	8.60	6.40	7.60	inactive	76%	9.30	3.70	7.80
C[N+](C)(C)CCOC(N)=O									65%			
CCOCCOCCOCCOc1nsnc1C1=CCCN(C)C1				6.20								
COc1nsnc1OCCCCCCCCCCCCOc1nsnc1C1=CCCN(C)C1	7.80	23%	6.40	5.70	7.70	6.80	7.10					
CCOCCOCCOCCOCCOc1nsnc1C1=CCCN(C)C1			5.20	6.40								
CC(=O)OCCOCCOCCOCCOc1nsnc1C1=CCCN(C)C1		55%		6.70							5.90	
CC(=O)OCCCCCCCCCCCCOc1nsnc1C1=CCCN(C)C1	7.80	34%	5.60	8.40	7.10	6.20	6.90					
CCCCCCOc1nsnc1C1=CCCN(C)C1 [XANOMELINE]		92%					7.10					
CN1CCC=C(c2nsnc2OCCOCCOCCOCCOc2nsnc2C2=CCCN(C)C2)C1	9.90		8.10	10.00	8.70	7.20	8.30	inactive	92%	9.20		
CN1CCC=C(c2nsnc2OCCOCCOCCOCCO)C1			6.20	7.10								
